This is an account of results in ChEMBL document CHEMBL4257441, “Protection effect of intracellular melanin from Lachnum YM156 and Haikunshenxi capsule combination on adenine-induced chronic renal failure in mice” (Medchemcomm, 2017).

Test [1] deals with Mus musculus. Nature of the test: Protective effect against adenine-induced chronic renal failure in ig dosed Kunming mouse assessed as decrease in serum creatinine levels administered as qd for 4 successive weeks by picric acid colorimetric method. In kind it is functional, organism-based. The method, boiled down: (§1)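 Adenine-fed CRF model in male Kunming mice (20 ± 5 g) housed at 18–20 °C on a 12 h light/dark cycle. Oral dosing at 100 or 200 mg kg–1, with or without Haikunshenxi capsule; ten mice per group. Serum creatinine, BUN, total protein and albumin measured, each group compared with the model group.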

Test [2] has as its system Mus musculus. In words: Protective effect against adenine-induced chronic renal failure in ig dosed Kunming mouse assessed as decrease in blood urea nitrogen levels in serum administered as qd for 4 successive weeks by diacetyl oxime method. It is filed as functional, organism-based. The method in brief: as §1
Test [3] concerns Mus musculus. Nature of the test: Protective effect against adenine-induced chronic renal failure in ig dosed Kunming mouse assessed as decrease in serum creatinine levels administered as qd for 4 successive weeks with haikunshenxi capsule by picric acid colorimetric method. It is filed as functional, organism-based. The method, boiled down: as §1
In test [4] the test system is Mus musculus. Nature of the test: Protective effect against adenine-induced chronic renal failure in ig dosed Kunming mouse assessed as increase in total protein levels in serum administered as qd for 4 successive weeks with haikunshenxi capsule by coomassie brilliant blue method. It is filed as functional, organism-based. The method in brief:
as §1

In test [5] the test system is Mus musculus. Nature of the test: Protective effect against adenine-induced chronic renal failure in Kunming mouse assessed as kidney index at 200 mg/kg, ig qd administered for 4 successive weeks measured 24 hrs post last dose (reference value: 1.94 +/- 0.03 mg/g). In kind it is functional. The method, boiled down:
(§2)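 Male Kunming mice (20 ± 5 g) were housed on a 12 h light/dark cycle at 18–20 °C. Chronic renal failure was induced by long-term dietary adenine. The melanin was given orally at 100 or 200 mg kg–1, alone or with Haikunshenxi capsule as positive drug, with ten mice per group. Weight growth rate (%) and kidney index (mg g–1) were recorded.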

Test [6] relates to Mus musculus. Nature of the test: Protective effect against adenine-induced chronic renal failure in Kunming mouse assessed as kidney index at 200 mg/kg, ig qd administered for 4 successive weeks with haikunshenxi capsule measured 24 hrs post last dose (reference value: 1.94 +/- 0.03 mg/g). In kind it is functional. The method, boiled down: as §2
For test [7], the system named is Mus musculus. Nature of the test: Protective effect against adenine-induced chronic renal failure in Kunming mouse assessed as nephridial CAT levels at 100 mg/kg, ig qd administered for 4 successive weeks by visible spectrometry method (reference value: 44.13 +/- 1.25 U/mg). In kind it is functional.
Test [8] has as its system Mus musculus. In words: Protective effect against adenine-induced chronic renal failure in Kunming mouse assessed as nephridial GSH-PX levels at 100 mg/kg, ig qd administered for 4 successive weeks by colorimetric method (reference value: 688.45 +/- 12.67 U/L). In kind it is functional.
For test [9], the system named is Mus musculus. Nature of the test: Protective effect against adenine-induced chronic renal failure in Kunming mouse assessed as nephridial GSH-PX levels at 200 mg/kg, ig qd administered for 4 successive weeks by colorimetric method (reference value: 688.45 +/- 12.67 U/L). In kind it is functional.
For test [10], the system named is Mus musculus. In words: Protective effect against adenine-induced chronic renal failure in Kunming mouse assessed as nephridial GSH-PX levels at 200 mg/kg, ig qd administered for 4 successive weeks with haikunshenxi capsule by colorimetric method (reference value: 688.45 +/- 12.67 U/L). In kind it is functional.
Test [11] concerns Mus musculus. Nature of the test: Protective effect against adenine-induced chronic renal failure in Kunming mouse assessed as nephridial GSH levels at 100 mg/kg, ig qd administered for 4 successive weeks with haikunshenxi capsule by colorimetric method (reference value: 3.05 +/- 0.11 mg/g). In kind it is functional.
Test [12] deals with Mus musculus. In words: Protective effect against adenine-induced chronic renal failure in Kunming mouse assessed as nephridial GSH levels at 200 mg/kg, ig qd administered for 4 successive weeks with haikunshenxi capsule by colorimetric method (reference value: 3.05 +/- 0.11 mg/g). It is filed as functional.
For test [13], the system named is Mus musculus. Nature of the test: Protective effect against adenine-induced chronic renal failure in ig dosed Kunming mouse assessed as increase in nephridial GSH-PX levels administered as qd for 4 successive weeks by colorimetric method. In kind it is functional, organism-based. The method, boiled down:
(§3)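 Male Kunming mice (20 ± 5 g) given dietary adenine to induce CRF, then dosed orally at 100 or 200 mg kg–1, with or without Haikunshenxi capsule; n = 10 per group. Kidney homogenate assayed for SOD and CAT (U mg–1 protein), GSH-Px (U L–1), GSH (mg g–1 protein) and MDA (nmol mL–1).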

Test [14] has as its system Mus musculus. In words: Protective effect against adenine-induced chronic renal failure in ig dosed Kunming mouse assessed as increase in nephridial GSH levels administered as qd for 4 successive weeks by colorimetric method. In kind it is functional, organism-based. The method, boiled down: as §3
Test [15] relates to Mus musculus. In words: Protective effect against adenine-induced chronic renal failure in ig dosed Kunming mouse assessed as increase in nephridial SOD levels administered as qd for 4 successive weeks with haikunshenxi capsule by hydroxylamine method. In kind it is functional, organism-based. The method in brief:
as §3

Test [16] concerns Mus musculus. In words: Protective effect against adenine-induced chronic renal failure in ig dosed Kunming mouse assessed as increase in nephridial CAT levels administered as qd for 4 successive weeks with haikunshenxi capsule by visible spectrometry method. In kind it is functional, organism-based. The method, boiled down: as §3
The subject of test [17] is Mus musculus. Nature of the test: Protective effect against adenine-induced chronic renal failure in Kunming mouse assessed as nephridial TNF-alpha levels at 200 mg/kg, ig qd administered for 4 successive weeks with haikunshenxi capsule (reference value: 250.15 +/- 8.10 pg/ml). It is filed as functional.
In test [18] the test system is Mus musculus. In words: Protective effect against adenine-induced chronic renal failure in Kunming mouse assessed as nephridial IL-1beta levels at 200 mg/kg, ig qd administered for 4 successive weeks (reference value: 18.34 +/- 0.25 pg/ml). It is filed as functional.
Test [19] deals with Mus musculus. Nature of the test: Protective effect against adenine-induced chronic renal failure in Kunming mouse assessed as nephridial IL-6 levels at 100 mg/kg, ig qd administered for 4 successive weeks (reference value: 20.85 +/- 0.11 pg/ml). In kind it is functional.
Test [20] concerns Mus musculus. Nature of the test: Protective effect against adenine-induced chronic renal failure in Kunming mouse assessed as nephridial IL-6 levels at 200 mg/kg, ig qd administered for 4 successive weeks (reference value: 20.85 +/- 0.11 pg/ml). It is filed as functional.
Test [21] relates to Mus musculus. In words: Protective effect against adenine-induced chronic renal failure in Kunming mouse assessed as nephridial IL-6 levels at 100 mg/kg, ig qd administered for 4 successive weeks with haikunshenxi capsule (reference value: 20.85 +/- 0.11 pg/ml). It is filed as functional.
The subject of test [22] is Mus musculus. Nature of the test: Protective effect against adenine-induced chronic renal failure in ig dosed Kunming mouse assessed as decrease in nephridial IL-1beta levels administered as qd for 4 successive weeks. It is filed as functional, organism-based. The method in brief: (§4)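 CRF model made by chronic dietary adenine in male Kunming mice (20 ± 5 g); oral dosing at 100 or 200 mg kg–1, alone or with Haikunshenxi capsule; ten mice per group. Kidney tissue TNF-α, IL-1β and IL-6 measured as pg per mg protein, and iNOS activity as U mg–1 protein.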

In test [23] the test system is Mus musculus. In words: Protective effect against adenine-induced chronic renal failure in ig dosed Kunming mouse assessed as decrease in nephridial TNF-alpha levels administered as qd for 4 successive weeks with haikunshenxi capsule. It is filed as functional, organism-based. The method, boiled down:
as §4

Test [24] has as its system Mus musculus. In words: Protective effect against adenine-induced chronic renal failure in Kunming mouse assessed as reduction in interstitial fibrosis at 200 mg/kg, ig qd administered for 4 successive weeks with haikunshenxi capsule by haematoxylin and eosin dye-based optical microscopic method. It is filed as functional, organism-based. The method, boiled down:
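Kidneys were taken from male Kunming mice given an adenine diet plus oral melanin (100 or 200 mg kg–1), with or without Haikunshenxi capsule, ten per group. Histological sections were examined at 400× for glomeruli, tubules, adenine crystals, tubular atrophy and interstitial fibrosis.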

Calls of active or inactive are those of the source. The calls are words filed in the database; no cut-off is given here.

Take `Cc1c(=O)c(=O)c2c3c[nH]c4c(C)c(=O)c(=O)c(c5c[nH]c1c52)c43`: the Activity entry in test [1] was “Dose-dependent effect”; in [2], “Dose-dependent effect”; in test [3], “Dose-dependent effect”; in [4], “Dose-dependent effect”; in test [5], 1.35 mg/g; in test [6] it was 1.13 mg/g. Also, the Activity in [7] is recorded as 60.53 U/mg; in test [8], 743.09 U/L; in test [9], 790.43 U/L; in test [10] it was 878.91 U/L; in test [11], 5.23 mg/g; in test [12], 5.38 mg/g. Further, the Activity entry in [13] is “Dose-dependent effect”; in [14], “Dose-dependent effect”; in test [15], “Dose-dependent effect”; in test [16], “Dose-dependent effect”; in test [17] it was 84.35 pg/mL; in test [18], 16.03 pg/mL. For the same compound, the Activity in test [19] is 18.27 pg/mL; in test [20] it was 14.16 pg/mL; in test [21], 12.07 pg/mL; in test [22], “Dose-dependent effect”; in test [23] it was “Dose-dependent effect”. For the same compound, in test [24], the result was Active.
